Assay [1] deals with Tyrosine-protein kinase ABL1 (Homo sapiens), P00519 [E255K]. The assay is described as follows: Binding affinity to human phosphorylated ABL1 E255K mutant (S229 to K512 residues) expressed in mammalian expression system assessed as residual binding level at 1 uM by Kinomescan method relative to control. The method in brief:
(§1)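 KinomeScan active site-directed competition binding panel (468 kinases), compound tested at 1 μM. Result expressed as remaining kinase signal versus DMSO control (percent of control).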

Assay [2] concerns the target Dual specificity mitogen-activated protein kinase kinase 5 (Homo sapiens) (UniProt Q13163). As to the kind of experiment: Binding affinity to wild-type human partial length MEK5 (L98 to P448 residues) expressed in mammalian expression system assessed as residual binding level at 1 uM by Kinomescan method relative to control. The essentials:
(§2)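 Active-site-directed competition binding panel of 468 kinases (KinomeScan), compound at 1 μM. The read-out is kinase remaining bound, given as a percentage of the DMSO control. […]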

The target in assay [3] is Ribosomal protein S6 kinase beta-1 (Homo sapiens) (UniProt P23443). The assay is described as follows: Binding affinity to wild-type human partial length S6K1 (M1 to S421 residues) expressed in mammalian expression system assessed as residual binding level at 1 uM by Kinomescan method relative to control.
The target of assay [4] is Mitogen-activated protein kinase 13 (Homo sapiens) (UniProt O15264). As to the kind of experiment: Binding affinity to wild-type human full length p38-delta (M1 to L365 residues) expressed in bacterial expression system assessed as residual binding level at 1 uM by Kinomescan method relative to control.
Assay [5] deals with Proto-oncogene tyrosine-protein kinase receptor Ret (Homo sapiens), P07949 [V804L]. As to the kind of experiment: Binding affinity to human partial length RET V804L mutant (E713 to D1014 residues) expressed in bacterial expression system assessed as residual binding level at 1 uM by Kinomescan method relative to control. The essentials:
as §1

In assay [6] the target is Mitogen-activated protein kinase kinase kinase kinase 5 (Homo sapiens) (UniProt Q9Y4K4). The assay is described as follows: Binding affinity to wild-type human partial length MAP4K5 (M1 to P297 residues) expressed in bacterial expression system assessed as residual binding level at 1 uM by Kinomescan method relative to control.
For assay [7], the target named is Serine/threonine-protein kinase MARK1 (Homo sapiens) (UniProt Q9P0L2). As to the kind of experiment: Binding affinity to wild-type human partial length MARK1 (Q30 to T341 residues) expressed in bacterial expression system assessed as residual binding level at 1 uM by Kinomescan method relative to control. The method in brief: as §2
Assay [8] deals with Mitogen-activated protein kinase kinase kinase 20 (Homo sapiens) (UniProt Q9NYL2). As to the kind of experiment: Binding affinity to wild-type human partial length ZAK (M1 to L331 residues) expressed in bacterial expression system assessed as residual binding level at 1 uM by Kinomescan method relative to control. The essentials:
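Active site-directed competition binding panel (KinomeScan, 468 kinases). Test compound at 1 μM. Read-out is kinase binding remaining versus DMSO control, expressed as percent of control. Scores above 35% are treated as weak binding.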

The target in assay [9] is Casein kinase II subunit alpha (Homo sapiens) (UniProt P68400). As to the kind of experiment: Binding affinity to wild-type human full length CSNK2A1 (M1 to Q391 residues) expressed in mammalian expression system assessed as residual binding level at 1 uM by Kinomescan method relative to control. The essentials:
(§3)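 KinomeScan, an active site-directed competition binding panel of 468 kinases. The test compound was at 1 μM. The readout is remaining kinase binding as a percentage of the DMSO control. Scores above 35% were treated as weak binding and not listed.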

Assay [10] deals with Interleukin-1 receptor-associated kinase 1 (Homo sapiens) (UniProt P51617). As to the kind of experiment: Binding affinity to wild-type human partial length IRAK1 (R194 to S712 residues) expressed in mammalian expression system assessed as residual binding level at 1 uM by Kinomescan method relative to control.
Assay [11] concerns the target 1-phosphatidylinositol 3-phosphate 5-kinase (Homo sapiens) (UniProt Q9Y2I7). The assay is described as follows: Binding affinity to wild-type human partial length PIKFYVE (F1512 to C2098 residues) expressed in mammalian expression system assessed as residual binding level at 1 uM by Kinomescan method relative to control.
Assay [12] has as its target Myotonin-protein kinase (Homo sapiens) (UniProt Q09013). The assay is described as follows: Binding affinity to wild-type human partial length DMPK (V47 to V415 residues) expressed in bacterial expression system assessed as residual binding level at 1 uM by Kinomescan method relative to control.
The target in assay [13] is Calcium/calmodulin-dependent protein kinase type II subunit beta (Homo sapiens) (UniProt Q13554). The assay is described as follows: Binding affinity to wild-type human partial length CAMK2B (M1 to Q380 residues) expressed in bacterial expression system assessed as residual binding level at 1 uM by Kinomescan method relative to control.
For assay [14], the target named is Ribosomal protein S6 kinase alpha-4 (Homo sapiens) (UniProt O75676). As to the kind of experiment: Binding affinity to wild-type human partial length C-terminal RPS6KA4 kinase domain 2 (M375 to T705 residues) expressed in mammalian expression system assessed as residual binding level at 1 uM by Kinomescan method relative to control.
Assay [15] addresses Serine/threonine-protein kinase BRSK1 (Homo sapiens) (UniProt Q8TDC3). The assay is described as follows: Binding affinity to wild-type human partial length BRSK1 (M1 to E754 residues) expressed in bacterial expression system assessed as residual binding level at 1 uM by Kinomescan method relative to control.
Assay [16] concerns the target Ribosomal protein S6 kinase alpha-1 (Homo sapiens) (UniProt Q15418). As to the kind of experiment: Binding affinity to wild-type human partial length N-terminal RSK1 Kinase domain 1 (M1 to E388 residues) expressed in bacterial expression system assessed as residual binding level at 1 uM by Kinomescan method relative to control.
The target in assay [17] is Aurora kinase C (Homo sapiens) (UniProt Q9UQB9). The assay is described as follows: Binding affinity to wild-type human full length AURKC (M1 to S275 residues) expressed in bacterial expression system assessed as residual binding level at 1 uM by Kinomescan method relative to control. The essentials:
as §3

Assay [18] deals with Inhibitor of nuclear factor kappa-B kinase subunit epsilon (Homo sapiens) (UniProt Q14164). As to the kind of experiment: Binding affinity to wild-type human full length IKK-epsilon (M1 to V716 residues) expressed in mammalian expression system assessed as residual binding level at 1 uM by Kinomescan method relative to control. The essentials: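 Active-site-directed KinomeScan competition binding panel covering 468 kinases, compound tested at 1 μM. Each readout is the kinase signal remaining with compound, expressed as a percentage of the DMSO control. […]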

The subject of assay [19] is Epidermal growth factor receptor (Homo sapiens), P00533 [G719C]. The assay is described as follows: Binding affinity to human partial length EGFR G719C mutant (R669 to V1011 residues) expressed in bacterial expression system assessed as residual binding level at 1 uM by Kinomescan method relative to control. The method in brief:
as §1

In assay [20] the test system is Phosphatidylinositol 4,5-bisphosphate 3-kinase catalytic subunit alpha isoform (Homo sapiens), P42336 [H1047Y]. As to the kind of experiment: Binding affinity to human partial length PIK3CA H1047Y mutant (R108 to N1068 residues) expressed in mammalian expression system assessed as residual binding level at 1 uM by Kinomescan method relative to control. The essentials: as §1

For assay [21], the target named is Serine/threonine-protein kinase Nek11 (Homo sapiens) (UniProt Q8NG66). As to the kind of experiment: Binding affinity to wild-type human partial length NEK11 (M1 to E313 residues) expressed in mammalian expression system assessed as residual binding level at 1 uM by Kinomescan method relative to control. The essentials:
as §2

Chain of Inhibitor of nuclear factor kappa-B kinase subunit epsilon (Homo sapiens) (Q14164 whole entry, the tested form may be a part): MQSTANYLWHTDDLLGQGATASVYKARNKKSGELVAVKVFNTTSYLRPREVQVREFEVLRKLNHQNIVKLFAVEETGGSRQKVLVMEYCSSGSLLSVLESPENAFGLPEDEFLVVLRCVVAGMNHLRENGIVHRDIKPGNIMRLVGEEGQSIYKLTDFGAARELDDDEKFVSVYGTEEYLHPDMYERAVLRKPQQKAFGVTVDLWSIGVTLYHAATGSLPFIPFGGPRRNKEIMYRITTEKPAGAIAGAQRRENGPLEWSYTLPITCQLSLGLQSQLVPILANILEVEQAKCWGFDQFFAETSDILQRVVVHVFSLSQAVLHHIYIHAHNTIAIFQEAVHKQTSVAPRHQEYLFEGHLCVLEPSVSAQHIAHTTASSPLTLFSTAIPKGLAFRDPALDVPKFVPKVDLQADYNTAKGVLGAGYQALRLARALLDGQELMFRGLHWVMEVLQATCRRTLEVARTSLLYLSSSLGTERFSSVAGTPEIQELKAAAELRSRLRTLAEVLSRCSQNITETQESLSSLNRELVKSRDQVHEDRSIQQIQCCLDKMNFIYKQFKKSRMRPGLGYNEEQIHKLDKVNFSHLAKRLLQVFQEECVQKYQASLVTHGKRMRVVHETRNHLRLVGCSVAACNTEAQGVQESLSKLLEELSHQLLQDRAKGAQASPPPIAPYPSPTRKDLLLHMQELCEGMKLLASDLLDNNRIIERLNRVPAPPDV
Chain of Serine/threonine-protein kinase MARK1 (Homo sapiens) (Q9P0L2 whole entry, looked up, the tested form may be a part): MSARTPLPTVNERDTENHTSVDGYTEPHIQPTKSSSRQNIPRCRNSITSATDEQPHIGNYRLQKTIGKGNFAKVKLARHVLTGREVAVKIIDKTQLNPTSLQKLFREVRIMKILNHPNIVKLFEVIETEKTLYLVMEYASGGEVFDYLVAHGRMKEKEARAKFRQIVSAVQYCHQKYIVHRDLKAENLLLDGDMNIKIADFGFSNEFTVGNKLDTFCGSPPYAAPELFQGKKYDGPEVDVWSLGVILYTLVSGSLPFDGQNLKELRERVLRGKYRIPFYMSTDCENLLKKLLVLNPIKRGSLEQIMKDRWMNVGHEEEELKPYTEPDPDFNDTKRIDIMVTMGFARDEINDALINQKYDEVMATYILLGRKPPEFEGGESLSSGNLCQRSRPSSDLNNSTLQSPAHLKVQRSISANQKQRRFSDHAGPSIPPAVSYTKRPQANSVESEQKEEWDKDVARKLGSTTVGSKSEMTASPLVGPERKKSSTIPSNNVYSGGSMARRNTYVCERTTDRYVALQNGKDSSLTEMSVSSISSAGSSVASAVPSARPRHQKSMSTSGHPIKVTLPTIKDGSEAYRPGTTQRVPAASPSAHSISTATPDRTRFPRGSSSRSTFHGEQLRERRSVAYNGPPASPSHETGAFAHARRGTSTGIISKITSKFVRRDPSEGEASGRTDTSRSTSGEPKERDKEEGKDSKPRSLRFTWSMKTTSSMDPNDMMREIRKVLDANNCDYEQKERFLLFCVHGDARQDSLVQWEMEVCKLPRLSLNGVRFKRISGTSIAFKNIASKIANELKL
Chain of Tyrosine-protein kinase ABL1 (Homo sapiens), P00519 [E255K] (P00519 whole entry E255K, the tested form may be a part): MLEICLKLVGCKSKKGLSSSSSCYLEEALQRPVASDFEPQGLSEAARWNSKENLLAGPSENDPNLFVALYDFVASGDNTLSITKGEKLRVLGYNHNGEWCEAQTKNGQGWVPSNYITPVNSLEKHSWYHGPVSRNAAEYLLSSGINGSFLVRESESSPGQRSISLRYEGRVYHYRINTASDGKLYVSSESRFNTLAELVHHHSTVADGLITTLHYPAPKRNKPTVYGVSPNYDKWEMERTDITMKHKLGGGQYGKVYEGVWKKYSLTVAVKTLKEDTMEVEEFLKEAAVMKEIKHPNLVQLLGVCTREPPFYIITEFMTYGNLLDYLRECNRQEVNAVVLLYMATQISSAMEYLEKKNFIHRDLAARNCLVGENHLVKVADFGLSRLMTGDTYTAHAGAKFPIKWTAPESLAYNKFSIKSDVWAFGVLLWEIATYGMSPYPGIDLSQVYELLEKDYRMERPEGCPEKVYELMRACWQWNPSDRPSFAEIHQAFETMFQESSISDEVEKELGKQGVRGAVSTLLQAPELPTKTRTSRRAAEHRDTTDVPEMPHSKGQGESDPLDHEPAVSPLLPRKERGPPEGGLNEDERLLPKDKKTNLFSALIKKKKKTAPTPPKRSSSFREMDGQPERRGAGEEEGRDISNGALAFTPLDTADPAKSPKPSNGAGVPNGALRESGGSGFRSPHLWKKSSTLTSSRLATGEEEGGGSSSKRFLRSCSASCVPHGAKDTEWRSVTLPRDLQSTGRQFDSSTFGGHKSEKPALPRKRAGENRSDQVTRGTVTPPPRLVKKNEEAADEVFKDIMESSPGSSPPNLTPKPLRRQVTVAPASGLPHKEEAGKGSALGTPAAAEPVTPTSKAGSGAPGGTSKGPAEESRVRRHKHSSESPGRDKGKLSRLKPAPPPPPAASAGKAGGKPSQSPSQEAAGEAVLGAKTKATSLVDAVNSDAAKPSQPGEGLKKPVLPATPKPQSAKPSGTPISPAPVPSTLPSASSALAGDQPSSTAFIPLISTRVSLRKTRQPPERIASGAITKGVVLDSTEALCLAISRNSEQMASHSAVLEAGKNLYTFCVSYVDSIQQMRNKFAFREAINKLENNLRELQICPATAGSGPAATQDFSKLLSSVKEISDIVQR
Chain of Interleukin-1 receptor-associated kinase 1 (Homo sapiens) (P51617 whole entry, looked up, the tested form may be a part): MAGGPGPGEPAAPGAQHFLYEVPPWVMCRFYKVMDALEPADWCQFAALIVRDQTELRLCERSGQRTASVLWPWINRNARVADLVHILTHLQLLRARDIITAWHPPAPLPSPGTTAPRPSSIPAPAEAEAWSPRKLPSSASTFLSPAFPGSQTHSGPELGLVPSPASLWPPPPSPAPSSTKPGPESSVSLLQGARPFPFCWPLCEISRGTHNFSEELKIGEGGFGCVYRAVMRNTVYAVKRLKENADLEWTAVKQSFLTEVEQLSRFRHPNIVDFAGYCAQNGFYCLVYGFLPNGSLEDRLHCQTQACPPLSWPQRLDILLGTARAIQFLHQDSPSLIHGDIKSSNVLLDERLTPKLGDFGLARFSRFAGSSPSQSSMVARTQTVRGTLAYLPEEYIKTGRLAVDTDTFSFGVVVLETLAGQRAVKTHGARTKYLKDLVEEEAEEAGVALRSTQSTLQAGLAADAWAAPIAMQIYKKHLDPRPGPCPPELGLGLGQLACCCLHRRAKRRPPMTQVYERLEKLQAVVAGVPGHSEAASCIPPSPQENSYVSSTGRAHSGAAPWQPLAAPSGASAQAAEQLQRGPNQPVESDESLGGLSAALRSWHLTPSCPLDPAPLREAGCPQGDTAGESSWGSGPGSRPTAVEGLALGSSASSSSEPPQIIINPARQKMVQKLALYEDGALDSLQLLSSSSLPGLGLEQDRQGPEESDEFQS
Chain of Ribosomal protein S6 kinase beta-1 (Homo sapiens) (P23443 whole entry, looked up, the tested form may be a part): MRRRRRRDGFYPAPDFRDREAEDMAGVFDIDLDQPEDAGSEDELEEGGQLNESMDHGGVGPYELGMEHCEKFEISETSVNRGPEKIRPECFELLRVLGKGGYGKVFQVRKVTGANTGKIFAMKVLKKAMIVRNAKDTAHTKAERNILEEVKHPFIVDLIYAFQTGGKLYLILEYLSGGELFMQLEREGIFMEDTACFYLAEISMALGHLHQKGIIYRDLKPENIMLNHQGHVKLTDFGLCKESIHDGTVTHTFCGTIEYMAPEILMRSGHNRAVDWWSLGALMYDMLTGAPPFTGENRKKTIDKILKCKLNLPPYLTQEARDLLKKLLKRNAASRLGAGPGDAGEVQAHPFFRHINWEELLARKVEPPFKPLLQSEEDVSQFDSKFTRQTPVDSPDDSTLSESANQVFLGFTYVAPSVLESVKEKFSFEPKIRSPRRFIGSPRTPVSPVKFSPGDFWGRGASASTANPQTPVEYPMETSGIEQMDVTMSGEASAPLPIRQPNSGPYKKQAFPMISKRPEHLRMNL
Chain of Serine/threonine-protein kinase Nek11 (Homo sapiens) (Q8NG66 whole entry, the tested form may be a part): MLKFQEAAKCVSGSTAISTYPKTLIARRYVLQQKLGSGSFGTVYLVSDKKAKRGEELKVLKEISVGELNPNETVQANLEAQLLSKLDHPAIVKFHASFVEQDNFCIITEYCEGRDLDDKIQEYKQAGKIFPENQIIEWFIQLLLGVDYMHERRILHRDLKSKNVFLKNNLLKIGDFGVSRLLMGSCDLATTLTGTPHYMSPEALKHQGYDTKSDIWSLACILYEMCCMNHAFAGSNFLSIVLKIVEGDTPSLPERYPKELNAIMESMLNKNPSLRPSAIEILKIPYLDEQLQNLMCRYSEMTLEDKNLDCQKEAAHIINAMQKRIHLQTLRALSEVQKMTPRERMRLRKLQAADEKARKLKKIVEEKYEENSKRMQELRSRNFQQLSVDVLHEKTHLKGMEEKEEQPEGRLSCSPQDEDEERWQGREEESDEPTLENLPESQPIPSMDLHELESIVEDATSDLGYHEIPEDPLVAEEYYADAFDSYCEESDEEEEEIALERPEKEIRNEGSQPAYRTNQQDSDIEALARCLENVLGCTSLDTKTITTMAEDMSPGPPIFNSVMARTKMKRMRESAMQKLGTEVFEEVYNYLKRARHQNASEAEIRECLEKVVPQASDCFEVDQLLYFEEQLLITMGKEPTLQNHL
Chain of Dual specificity mitogen-activated protein kinase kinase 5 (Homo sapiens) (Q13163 whole entry, the tested form may be a part): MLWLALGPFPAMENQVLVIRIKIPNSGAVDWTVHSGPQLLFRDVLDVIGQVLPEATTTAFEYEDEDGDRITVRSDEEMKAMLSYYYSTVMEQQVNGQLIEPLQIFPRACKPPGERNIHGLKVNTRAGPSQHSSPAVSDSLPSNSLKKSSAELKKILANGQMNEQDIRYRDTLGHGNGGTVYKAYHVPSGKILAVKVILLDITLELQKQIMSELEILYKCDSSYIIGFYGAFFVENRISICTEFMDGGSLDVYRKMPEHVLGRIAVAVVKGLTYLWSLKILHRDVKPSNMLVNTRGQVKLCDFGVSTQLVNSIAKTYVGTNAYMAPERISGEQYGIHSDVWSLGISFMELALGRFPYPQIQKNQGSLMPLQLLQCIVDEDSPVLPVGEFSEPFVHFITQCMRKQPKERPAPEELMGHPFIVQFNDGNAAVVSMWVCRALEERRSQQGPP

With `C=CC(=O)Nc1ccccc1Nc1nc(Nc2ccc(N3CCN(C)CC3)cc2)ncc1C(=O)Nc1c(C)cccc1Cl`, the Activity was 0.15% in assay [1]; 81% in [2]; 95% in assay [3]; 100% in [4]; 100% in assay [5]; 100% in assay [6]. Also, the Activity came to 99% in assay [7]; 98% in [8]; 68% in [9]; 100% in assay [10]; 100% in assay [11]; 100% in assay [12]. The Activity was found to be 100% in assay [13]; 100% in [14]; 100% in assay [15]; 100% in [16]; 98% in assay [17]; 100% in [18]. Besides, the figures for the Activity in assay [19], in [20] and in assay [21] were 100%, 100% and 72%, respectively.
